# Bioassay records (PubChem)
# The list is not random: actives were taken first. Their share in the collection is about 0.89%.
# Xi reactivation: activators of inactive X chromosome reactivation, primary screen, imaging, XiGFP fibroblasts, GFP high-content imaging, set 2 | XiGFP mouse fibroblasts, % GFP-positive cells imaging, 3 d; cells co-treated with 5-aza-dC sensitizer; scaled so ellipticine positive control = 100% | activation, % at 7.58 µM | hit rate 0.055% among 360,000 | AID 743238, 2013;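 active means mean normalized replicate activation at least 10% and every replicate at or above 10%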;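 further: 0% = median of on-plate neutral control wells and 100% = ellipticine 6 µM median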
#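 Schedule: 3 d treatment, 15 min room-temperature fixation; system: 68-5-11 XiGFP fibroblast line; buffer or medium: DMEM plus 5-aza-dC sensitizer; control set: ellipticine 6 µM positive control; compound: one concentration, pinned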
# V-ATPase pH: regulators of yeast V-ATPase proton pumping, primary screen, pHLuorin cytosolic pH fluorescence; hit rate 0.37% among 350,000; response, % at 10 µM; S. cerevisiae; AID 504577, 2011; in the data active means response mostly above about 7.3%, no sharp cut-off; inactive means mostly below about 5.4%; further: actives read high
# Arr AP2 block: inhibitors of beta-arrestin/AP2 binding, primary screen, biochemical, GPCR trafficking, flow cytometry. beta-arrestin 1 C-terminal peptide binding to AP2 beta2-adaptin appendage (human). inhibition, % at 10 µM. FITC-arrestin peptide / GST-AP2 beads; AP2 beta2 appendage carries R879A mutation. hit rate 0.31% among 340,000;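 active means inhibition above a set limit, near 3 SD of compounds lacking own fluorescence, cut at about 54% in these data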;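 further: plate controls were DMSO wells for no effect and 5 µM unlabelled arrestin peptide for full effect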
#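 System: GST-tagged AP2 beta2-adaptin appendage (R879A) on 4 µm glutathione beads / Reagent: FITC-arrestin peptide, 50 nM / Detection: HyperCyt-sampled flow cytometry, FL1 channel, ex 488/em 535 nm / Timing: 12 min plus 1 h, RT / Buffer or medium: PBS plus Tween 20 (0.05%) and BSA (0.1%)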
# MIN6 prolif: inducers of MIN6 beta-cell proliferation, primary screen, ATP luminescence, uHTS; MIN6 cells proliferation, ATPlite luminescence, 48 h; cells starved in 0.2% serum; 100% = growth in 10% serum; proliferation, % at 10 µM; hit rate 0.29% among 330,000; AID 2380, 2010;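 active means compounds whose signal lies at least 3.5 SD above the mean of all wells on their plate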;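 further: 0% = DMSO-treated cells in low-serum medium and 100% = 10% serum control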
# T cell modulator: modulators of CD8 T cell-vesicle binding, primary screen, mouse 2C CD8+ T cells, flow cytometry | 2C CD8+ T cell-vesicle binding; hits give low values | response (vesicle binding), % at 7 µM | hit rate 0.068% among 330,000;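 active means response, share of CD8 T cells binding vesicles, and their 90th percentile fluorescence all below set limits, cut at about 80% in these data, passing the limit was not always enough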;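 further: values below 100% mean blocked vesicle binding to the CD8+ T cells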
#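 Read-out – percent CD8+ FL2 mean versus row control · System – murine 2C transgenic CD8+ T lymphocytes · Times – 1.5 h cell–vesicle binding at 37 °C, then 20 min icy labelling · Control set – naked vesicles low, QL9 vesicles with vehicle high · Detection – cytometric PE anti-B7-1 and Alexa647 anti-CD8 signals after 1% paraformaldehyde fixation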
# NTR1 ag: agonists of human NTR1, primary screen, imaging, U2OS cells, beta-arrestin-GFP, high content; NTR1-U2OS beta-arrestin-GFP spot imaging, agonist mode; activation, % at 20 µM; Neurotensin receptor type 1 (Homo sapiens), P30989; hit rate 0.17% among 330,000;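 active means activation at or above 40% of the spot to cytoplasm intensity ratio, with at least 20 cells analyzed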;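 further: 0% = DMSO without peptide and 100% = 100 nM NTR1 peptide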
# Arr AP2 CP1: inhibitors of arrestin peptide binding to AP2, confirmation, biochemical, cherry pick 1, flow cytometry beads. AID 504908, 2011. hit rate 2% among 1,300. shares compounds with Arr AP2 block. inhibition, % at 10 µM. GST-AP2 beads, FITC arrestin peptide binding; GST-fused beta2-adaptin appendage, R879A mutant;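 active means inhibition above a set limit, roughly 3 SD of non-fluorescent compound noise, cut at about 38% in these data; inactive means inhibition at or below that limit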;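 further: loss of bead fluorescence from 50 nM FITC arrestin peptide bound to appendage; 0% = negative control wells and 100% = excess unlabelled arrestin peptide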
# Target sequence (P63010 whole entry, looked up, the tested form may be a part, one chain of several): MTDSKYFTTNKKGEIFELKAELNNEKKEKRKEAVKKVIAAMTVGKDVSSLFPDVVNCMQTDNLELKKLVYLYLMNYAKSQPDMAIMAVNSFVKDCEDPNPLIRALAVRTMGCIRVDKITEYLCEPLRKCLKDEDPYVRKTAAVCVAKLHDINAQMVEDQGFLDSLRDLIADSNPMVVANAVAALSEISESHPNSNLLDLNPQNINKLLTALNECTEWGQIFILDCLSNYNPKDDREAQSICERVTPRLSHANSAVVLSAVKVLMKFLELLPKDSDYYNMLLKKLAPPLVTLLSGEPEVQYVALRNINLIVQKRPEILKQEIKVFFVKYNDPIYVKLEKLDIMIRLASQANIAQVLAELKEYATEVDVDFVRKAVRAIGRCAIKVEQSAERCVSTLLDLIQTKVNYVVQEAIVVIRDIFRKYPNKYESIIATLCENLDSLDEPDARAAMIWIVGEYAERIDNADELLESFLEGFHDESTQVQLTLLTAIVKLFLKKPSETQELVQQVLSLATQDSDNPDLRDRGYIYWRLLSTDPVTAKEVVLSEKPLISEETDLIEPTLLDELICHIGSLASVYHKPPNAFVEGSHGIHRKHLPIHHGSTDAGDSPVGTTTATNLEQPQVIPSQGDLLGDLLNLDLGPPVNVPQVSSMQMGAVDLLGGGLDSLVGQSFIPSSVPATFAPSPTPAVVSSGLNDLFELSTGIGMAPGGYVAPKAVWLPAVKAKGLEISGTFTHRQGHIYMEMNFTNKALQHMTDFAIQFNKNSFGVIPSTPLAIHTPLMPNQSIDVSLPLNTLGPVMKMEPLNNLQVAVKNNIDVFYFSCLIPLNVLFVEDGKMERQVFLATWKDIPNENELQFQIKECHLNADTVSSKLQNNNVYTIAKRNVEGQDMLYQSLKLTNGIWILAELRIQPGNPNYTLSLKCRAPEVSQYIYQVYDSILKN
# GST GSH counter: GST-fluorescein capture on glutathione beads, confirmation, artefact control for arrestin-AP2 inhibitor project, biochemical, cherry pick 1, flow cytometry. shares compounds with Arr AP2 block. GST-fluorescein binding to GSH beads, fluorescence, counter-screen. inhibition, % at 10 µM. hit rate 2% among 1,300. AID 588338, 2011;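 active means inhibition above 50%, about 3 SD of the inhibition seen with non-fluorescent compounds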;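 further: fluorescein maleimide labelled GST captured on 4 micron glutathione beads; higher means more loss of bead fluorescence from quenching or blocked binding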
# * hit, by the source's call; nt = no result shown.
SMILES,Xi reactivation,V-ATPase pH,Arr AP2 block,MIN6 prolif,T cell modulator,NTR1 ag,Arr AP2 CP1,GST GSH counter
Cc1[nH]n(-c2ccccc2)c(=O)c1C(C[N+](=O)[O-])c1ccccc1Cl (centres undefined),nt,0,0,-4,270,2,nt,nt
C[C@@H]1CN([C@H](C)CO)C(=O)c2cc(C#CC3CCCCC3)cnc2O[C@@H]1CN(C)C(=O)Cc1ccccn1,-1,nt,nt,nt,nt,nt,nt,nt
O=C(NC1CCCC1)C(c1ccncc1)N(C(=O)c1csnn1)c1cccc(Cl)c1 (centres undefined),0,3,0,2,333,1,nt,nt
O=C1CN(C(=O)/C=C/c2ccc(Cl)cc2Cl)CCN1,0,1,9,-2,240,0,nt,nt
CCNS(=O)(=O)c1ccc(NC(=O)Cn2nc(C(F)(F)F)cc2C)cc1,nt,-2,62*,1,313,2,7,5
Cc1ccc(S(=O)(=O)N(C)C[C@H]2OCc3cnnn3CCCC(=O)N([C@H](C)CO)C[C@@H]2C)cc1,0,nt,nt,nt,nt,nt,nt,nt
COc1cccc(-c2cnc3c(c2)C(=O)N([C@@H](C)CO)C[C@@H](C)[C@@H](CN(C)CC2CC2)O3)c1,-1,nt,nt,nt,nt,nt,nt,nt
CCCCNc1ccc(C(CC(N)=O)NC(=O)Cc2cccc3ccccc23)cc1[N+](=O)[O-] (centres undefined),0,-2,-8,-6,729,0,nt,nt
C#CCSc1ncc(S(=O)(=O)c2ccccc2)c(=O)[nH]1,0,0,-10,-1,547,1,nt,nt
CCc1ccc(NC(=O)C2CCN(S(=O)(=O)c3c(C)noc3/C=C/N(C)C)CC2)cc1,0,-5,55*,-4,126,3,4,-8
CCCN1C[C@H](C)[C@@H](OC)CN(C)C(=O)c2ccc(NC(=O)C3CCC3)cc2OC[C@@H]1C,0,nt,nt,nt,nt,nt,nt,nt
COc1ccc2c3c(n(C)c2c1)[C@H](CO)N(Cc1ccc(F)cc1)CC31CN(C)C1,0,nt,nt,nt,nt,nt,nt,nt
CC1CN(S(=O)(=O)c2ccc(C(=O)Nc3nc(-c4cc5ccccc5o4)cs3)cc2)CC(C)O1 (centres undefined),0,-8,107*,-6,731,4,-6,-2
CC(C)Cn1c(N)c(C(=O)COC(=O)c2ccccc2C(=O)c2ccccc2)c(=O)n(C)c1=O,0,-7,7,1,225,2,nt,nt
COc1ccccc1/C=C1/SC(=O)N(CCC(=O)Nc2ccc(S(=O)(=O)Nc3nccs3)cc2)C1=O,0,-2,61*,-2,272,1,3,2
Cc1ccc(-c2nnn(CC(=O)N(c3ccccc3)C(C(=O)NCC3CCCO3)c3ccc(F)cc3)n2)o1 (centres undefined),0,-2,66*,-1,601,-1,6,0
CCN(C(=O)Cn1cc(C(=O)C(=O)N2CCOCC2)c2ccccc21)c1ccccc1,0,2,66*,-4,329,1,-8,1
CCCNC(=O)N1CC2(CN(Cc3ccc(OC)cc3)C2)c2c(n(C)c3cc(OC)ccc23)[C@@H]1CO,0,nt,nt,nt,nt,nt,nt,nt
c1ccc(CCNc2nnnn2-c2ccccc2)cc1,nt,4,4,0,254,-1,nt,nt
CC(=O)N1N=C(c2cccc(Br)c2)OC12CCCC2,0,1,32,-3,314,2,nt,nt
O=C(/C=C/c1ccccc1Cl)c1ccc(O)cc1,0,-2,-11,-6,83,2,nt,nt
Cn1c(Cn2c(=O)sc3ccccc32)nnc1SCC(=O)NC1CCCC1,0,2,8,-2,64,-2,nt,nt
CCN1CCCC1CNC(=O)c1cc(N)ccc1OC (centres undefined),0,0,26,-1,306,0,nt,nt
Cc1nn(C)c(C)c1NC(=O)c1cnn2c(C(F)F)cc(-c3ccccc3)nc12,nt,nt,nt,0,372,-1,nt,nt
C[C@@H]1CN([C@H](C)CO)C(=O)c2cc(NC(=O)Nc3ccc(C(F)(F)F)cc3)ccc2O[C@@H](C)CCCCO[C@H]1CN(C)C,1,nt,nt,nt,nt,nt,nt,nt
SMILES,Xi reactivation,V-ATPase pH,Arr AP2 block,MIN6 prolif,T cell modulator,NTR1 ag,Arr AP2 CP1,GST GSH counter
Cc1cc(C)c(CN2CCC(N3CCC(C(=O)NCC4CCCO4)CC3)CC2)cc1C (centres undefined),0,3,1,0,493,0,nt,nt
C[C@@H]1CCCCO[C@@H](CN(C)S(=O)(=O)c2cccs2)[C@@H](C)CN([C@H](C)CO)C(=O)c2cc(NS(=O)(=O)c3cn(C)cn3)ccc2O1,0,nt,nt,nt,nt,nt,nt,nt
COc1ccc(CN([C@H](CO)CC(C)C)S(=O)(=O)N(Cc2ccccc2)[C@H](CO)CC(C)C)cc1,0,-11,-6,-6,224,7,nt,nt
Cc1nc(OCC(=O)c2ccc(Cl)cc2)c(C#N)c2c1COC(C)(C)C2,nt,-1,91*,-3,417,8,3,-3
Cc1ccc(S(=O)(=O)Nc2ccc3c(c2)CC(=O)N([C@@H](C)CO)C[C@H](C)[C@H](CN(C)C(=O)Nc2ccc4c(c2)OCO4)O3)cc1,0,nt,nt,nt,nt,nt,nt,nt
O=C(CCS(=O)(=O)c1ccccc1)Nc1ccc(-c2nc3ccccc3s2)cc1,0,1,1,0,242,0,nt,nt
COC(=O)c1ccccc1S(=O)(=O)N1CCC(C(=O)OC(C)C(=O)Nc2ccccc2OC)CC1 (centres undefined),0,-2,1,4,287,2,nt,nt
CCOc1ncccc1C(=O)Nc1cccc(S(=O)(=O)N2CCOCC2)c1,0,0,-3,2,168,5,11,-7
Cc1cc(NC(=O)c2ccccc2F)n(-c2nc3ccccc3[nH]2)n1,nt,-5,20,1,431,4,4,-7
Cn1c(N)c(C(=O)COC(=O)c2ccnc3ccccc23)c(=O)n(C)c1=O,0,1,6,-1,nt,1,nt,nt
